In paper PMC2862791 (Journal of controlled release : official journal of the …, 2010):

Legend:
3T3-L1 cells [1] = experiment: Cell cytotoxicity; type: cell-based; settings: MTT, 24 h
Method in brief: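 3T3-L1 cells were differentiated under hypoxia (100 μM CoCl2 in differentiation medium, refreshed every 2 days) and treated for 24 h at 37 °C with the test compound, at 1.5 μg/μl ASO equivalent. MTT (5 mg/ml in complete DMEM) was then added for 5 h. Formazan was dissolved in DMSO and absorbance read. Viability (%) = OD(sample)/OD(control) × 100.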

3T3-L1 cells [2] = experiment: Cellular uptake and intracellular localization by confocal microscopy; type: cell-based; settings: 6-FAM-tagged ASO, 24 h; for cellular uptake, control group: non-differentiated control (Con) cells
Method in brief: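 Control or normoxic-differentiated 3T3-L1 cells were detached at day 4 after induction and re-seeded on chambered coverglass at 70% confluency. After about 20 h, cells were given 6-FAM (3′)-labelled ASO conjugate, or equivalent ASO or ionic complex, for 24 h without serum deprivation. After a PBS wash, live cells were imaged by laser-scanning confocal microscopy (water immersion ×60, 37 °C, 5% CO2).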

Substance: ASO: PS modified antisense-HIF1α-oligonucleotide, 5’-ACAACGCGGGCACCGATTCGCCATG-3’ (antisense ACAACGCGGGCACCGATTCGCCATG; all phosphorothioate, sugars by position and methylation of C not given here)
- cell viability under hypoxia compared to that of control (3T3-L1 cells [1]; differentiation under hypoxia, 1.5 μg/μl ASO): statistically indistinguishable
- concentration showing significant cell toxicity (3T3-L1 cells [1]; non-differentiated control 3T3-L1 cells, AS-L containing 0-10 μg/μl of ASO): ≥ 2 µg/µL
- cellular uptake, differentiation group under normoxia (3T3-L1 cells [2]; differentiation under normoxia (D)): unable to internalize into cells
- cellular uptake, control group (3T3-L1 cells [2]): unable to internalize into cells

Substance: MMO: PS modified mismatch-HIF1α-oligonucleotide, 5’-GTGATCCCCTGCTCTTGCCGT-3’ (GTGATCCCCTGCTCTTGCCGT; all phosphorothioate, sugars by position and methylation of C not given here) [reference compound]
- cellular uptake, control group (3T3-L1 cells [2]): unable to internalize into cells
